ChEMBL document CHEMBL4706568, “Some thermodynamic effects of varying nonpolar surfaces in protein-ligand interactions” (Eur J Med Chem, 2020)
Square brackets hold non-standard residues; d marks the D form. Peptide text beside a SMILES is read from it. * marks the point of attachment. pY = N[C@@H](Cc1ccc(OP(=O)(O)O)cc1)C(=O)O; NHPhenethyl = c1ccc(CCN*)cc1; Ac6c = NC1(C(=O)O)CCCCC1; NHBn = c1ccc(CN*)cc1

Assays:
[1] = target: Growth factor receptor-bound protein 2 (Homo sapiens) (UniProt P62993); experiment: Binding affinity to Grb2-SH2 domain (53 to 163 residues) (unknown origin) expressed in Escherichia coli assessed as association constant by ITC analysis
Sequence of Growth factor receptor-bound protein 2 (Homo sapiens) (P62993 whole entry, looked up, the tested form may be a part): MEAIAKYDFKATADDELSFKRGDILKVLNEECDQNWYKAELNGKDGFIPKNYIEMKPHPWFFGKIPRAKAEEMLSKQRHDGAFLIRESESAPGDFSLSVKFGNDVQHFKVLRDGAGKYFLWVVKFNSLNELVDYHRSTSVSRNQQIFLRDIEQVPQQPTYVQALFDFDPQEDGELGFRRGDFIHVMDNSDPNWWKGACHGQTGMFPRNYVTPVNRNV
Outline: (§1)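 Grb2 SH2 residues 53–163 expressed in E. coli SG13009 (IPTG induction), purified by phosphotyrosine affinity, Q-Sepharose and size exclusion to isolate monomer. Protein diluted to 65–85 μM, ligand ~1 mM, both in 50 mM HEPES, 150 mM NaCl, pH 7.50. VP-ITC at 25 °C, ~35 injections of 7–9 μL ligand, buffer heats subtracted, n normalized to 1.00; ≥3 runs averaged.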

[2] = target: Growth factor receptor-bound protein 2 (Homo sapiens) (UniProt P62993); experiment: Binding affinity to Grb2-SH2 domain (53 to 163 residues) (unknown origin) expressed in Escherichia coli assessed as change in enthalpy by ITC analysis; outline: as §1
[3] = target: Growth factor receptor-bound protein 2 (Homo sapiens) (UniProt P62993); experiment: Binding affinity to Grb2-SH2 domain (53 to 163 residues) (unknown origin) expressed in Escherichia coli assessed as change in gibbs free energy by ITC analysis; outline: as §1
[4] = target: Growth factor receptor-bound protein 2 (Homo sapiens) (UniProt P62993); experiment: Binding affinity to Grb2-SH2 domain (53 to 163 residues) (unknown origin) expressed in Escherichia coli assessed as change in entropy by ITC analysis; outline: as §1

Structure (SMILES) | Ka [1] | deltaH [2] [kcal/mol] | deltaG [3] [kcal/mol] | -TdeltaS [4] [kcal/mol]
CC(=O)N[C@@H](Cc1ccc(OP(=O)(O)O)cc1)C(=O)NC1(C(=O)N[C@@H](CC(N)=O)C(=O)NCCCn2ccc3ccccc32)CCCCC1 | 2.7 10^7/M | -9.1 | -10.1 | -1
CC(=O)N[C@@H](Cc1ccc(OP(=O)(O)O)cc1)C(=O)NC1(C(=O)N[C@@H](CC(N)=O)C(=O)NCCc2ccccc2)CCCCC1 (Ac-[pY]-[Ac6c]-Asn-NHPhenethyl) | 1.5 10^7/M | -7.7 | -9.8 | -2.1
CC(=O)N[C@@H](Cc1ccc(OP(=O)(O)O)cc1)C(=O)NC1(C(=O)N[C@@H](CC(N)=O)C(=O)NCCCc2c[nH]c3ccccc23)CCCCC1 | 3.5 10^7/M | -9.1 | -10.3 | -1.2
CC(=O)N[C@@H](Cc1ccc(OP(=O)(O)O)cc1)C(=O)NC1(C(=O)N[C@@H](CC(N)=O)C(=O)NCCCc2ccc(C)cc2)CCCCC1 | 4 10^7/M | -8.6 | -10.3 | -1.7
COc1ccc(CCCNC(=O)[C@H](CC(N)=O)NC(=O)C2(NC(=O)[C@H](Cc3ccc(OP(=O)(O)O)cc3)NC(C)=O)CCCCC2)cc1 | 5 10^7/M | -9.1 | -10.5 | -1.4
CC(=O)N[C@@H](Cc1ccc(OP(=O)(O)O)cc1)C(=O)NC1(C(=O)N[C@@H](CC(N)=O)C(N)=O)CCCCC1 (Ac-[pY]-[Ac6c]-Asn-NH2) | 0.7 10^7/M | -8.5 | -9.3 | -0.8
CC(=O)N[C@@H](Cc1ccc(OP(=O)(O)O)cc1)C(=O)NC1(C(=O)N[C@@H](CC(N)=O)C(=O)NCc2cn(C)c3ccccc23)CCCCC1 | 1.1 10^7/M | -6.7 | -9.5 | -2.8
CC(=O)N[C@@H](Cc1ccc(OP(=O)(O)O)cc1)C(=O)NC1(C(=O)N[C@@H](CC(N)=O)C(=O)NCCCc2ccc(Cl)cc2)CCCCC1 | 4.7 10^7/M | -9.1 | -10.5 | -1.4
CC(=O)N[C@@H](Cc1ccc(OP(=O)(O)O)cc1)C(=O)NC1(C(=O)N[C@@H](CC(N)=O)C(=O)NCc2ccccc2)CCCCC1 (Ac-[pY]-[Ac6c]-Asn-NHBn) | 1.2 10^7/M | -7.5 | -9.6 | -2.1
CC(=O)N[C@@H](Cc1ccc(OP(=O)(O)O)cc1)C(=O)NC1(C(=O)N[C@@H](CC(N)=O)C(=O)NCCCCCc2ccccc2)CCCCC1 | 2.8 10^7/M | -7.9 | -10.2 | -2.3
CC(=O)N[C@@H](Cc1ccc(OP(=O)(O)O)cc1)C(=O)NC1(C(=O)N[C@@H](CC(N)=O)C(=O)NCCCc2ccccc2)CCCCC1 | 2.6 10^7/M | -8.8 | -10.1 | -1.3
CC(=O)N[C@@H](Cc1ccc(OP(=O)(O)O)cc1)C(=O)NC1(C(=O)N[C@@H](CC(N)=O)C(=O)NCCCC(C)C)CCCCC1 | 1.6 10^7/M | -7.9 | -9.8 | -1.9
CC(=O)N[C@@H](Cc1ccc(OP(=O)(O)O)cc1)C(=O)NC1(C(=O)N[C@@H](CC(N)=O)C(=O)NCCc2cn(C)c3ccccc23)CCCCC1 | 2.4 10^7/M | -8.1 | -10.1 | -2
CC(=O)N[C@@H](Cc1ccc(OP(=O)(O)O)cc1)C(=O)NC1(C(=O)N[C@@H](CC(N)=O)C(=O)NCCCc2cccc3ccccc23)CCCCC1 | 6 10^7/M | -9.6 | -10.6 | -1
CC(=O)N[C@@H](Cc1ccc(OP(=O)(O)O)cc1)C(=O)NC1(C(=O)N[C@@H](CC(N)=O)C(=O)NCCCCc2ccccc2)CCCCC1 | 1.5 10^7/M | -7.7 | -9.8 | -2.1
CC(=O)N[C@@H](Cc1ccc(OP(=O)(O)O)cc1)C(=O)NC1(C(=O)N[C@@H](CC(N)=O)C(=O)NCCCCC(C)C)CCCCC1 | 1.7 10^7/M | -7.8 | -9.8 | -2
CC(=O)N[C@@H](Cc1ccc(OP(=O)(O)O)cc1)C(=O)NC1(C(=O)N[C@@H](CC(N)=O)C(=O)NCCCC2CCCCC2)CCCCC1 | 1.9 10^7/M | -8 | -9.9 | -1.9
CC(=O)N[C@@H](Cc1ccc(OP(=O)(O)O)cc1)C(=O)NC1(C(=O)N[C@@H](CC(N)=O)C(=O)NCCCc2cn(C)c3ccccc23)CCCCC1 | 4.9 10^7/M | -10.2 | -10.4 | -0.2
